Usually MIC stands for the lowest concentration found to suppress growth. A lower MIC goes with inhibition by little substance. Broadly, the MIC50 is the lowest concentration that inhibits either 50% of growth or 50% of the strains tested, depending on the study. Read a low MIC50 as higher susceptibility. Usually MIC90 stands for an inhibitory concentration at the 90% level, which refers to growth in some studies and to a panel of isolates in others.

The results in this text go back to ChEMBL document CHEMBL1629597, “In vitro evaluation of the antimicrobial activity of ceftaroline against cephalosporin-resistant isolates of Streptococcus pneumoniae” (2009).

Holding throughout (type): functional
The test system of experiment [1] is Streptococcus pneumoniae. The experiment can be described thus: Antimicrobial activity against Streptococcus pneumoniae R6 transformed with Streptococcus pneumoniae 72521 pbp2x, pbp1a, pbp2b and Streptococcus pneumoniae 3191 murM genes by broth microdilution method. The essentials: (§1)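 Reference broth microdilution MIC per CLSI guidelines, testing ceftaroline, penicillin, ceftriaxone and cefotaxime against susceptible laboratory strain R6 and R6 transformants. The transformants carry pbp and/or murM genes with β-lactam-resistance mutations, or genomic DNA, from donors 3191 (Hungarian clone) and 72521 (French isolate). MICs are in μg/ml.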
(In broth dilution the organism is exposed to a series of concentrations in liquid medium.)

Experiment [2] has as its system Streptococcus pneumoniae. Description: Antimicrobial activity against Streptococcus pneumoniae R6 transformed with Streptococcus pneumoniae 72521 genomic DNA, pbp2x, pbp1a and pbp2b genes by broth microdilution method. The essentials: as §1
The subject of experiment [3] is Streptococcus pneumoniae. The experiment can be described thus: Antimicrobial activity against Streptococcus pneumoniae 3191 by broth microdilution method.
For experiment [4], the system named is Streptococcus pneumoniae. The experiment can be described thus: Antimicrobial activity against Streptococcus pneumoniae R6 transformed with Streptococcus pneumoniae 3191 pbp2x and Streptococcus pneumoniae 72521 pbp2b genes by broth microdilution method. In short, it runs like this:
as §1

The subject of experiment [5] is Streptococcus pneumoniae. The experiment can be described thus: Antimicrobial activity against Streptococcus pneumoniae R6 transformed with Streptococcus pneumoniae 3191 pbp2b, pbp1a and murM genes by broth microdilution method. The essentials:
as §1

Experiment [6] relates to Streptococcus pneumoniae. Description: Antimicrobial activity against Streptococcus pneumoniae R6 transformed with Streptococcus pneumoniae 3191 pbp2x and pbp1a genes by broth microdilution method. In short, it runs like this: as §1
For experiment [7], the system named is Streptococcus pneumoniae. The experiment can be described thus: Antimicrobial activity against Streptococcus pneumoniae 72521 by broth microdilution method.
Experiment [8] deals with Streptococcus pneumoniae. The experiment can be described thus: Antimicrobial activity against Streptococcus pneumoniae R6 transformed with Streptococcus pneumoniae 3191 pbp2x, pbp2b, murM and Streptococcus pneumoniae 72521 pbp1a genes by broth microdilution method. The essentials:
as §1

Experiment [9] deals with Streptococcus pneumoniae. The experiment can be described thus: Antimicrobial activity against Streptococcus pneumoniae R6 transformed with Streptococcus pneumoniae 3191 pbp2x, pbp2b, pbp1a genes by broth microdilution method. In short, it runs like this: as §1
Experiment [10] deals with Streptococcus pneumoniae. The experiment can be described thus: Antimicrobial activity against Streptococcus pneumoniae R6 transformed with Streptococcus pneumoniae 72521 pbp2x and pbp2b genes by broth microdilution method. The essentials:
as §1

Experiment [11] has as its system Streptococcus pneumoniae. Description: Antimicrobial activity against Streptococcus pneumoniae R6 transformed with Streptococcus pneumoniae 3191 pbp2x gene by broth microdilution method. In short, it runs like this: as §1
In experiment [12] the test system is Streptococcus pneumoniae. The experiment can be described thus: Antimicrobial activity against Streptococcus pneumoniae R6 transformed with Streptococcus pneumoniae 72521 genomic DNA, pbp2x, pbp1a, pbp2b and Streptococcus pneumoniae 3191 pbp1a genes by broth microdilution method. The essentials: as §1
Experiment [13] relates to Streptococcus pneumoniae. Description: Antimicrobial activity against Streptococcus pneumoniae by broth microdilution method.
The test system of experiment [14] is Streptococcus pneumoniae. The experiment can be described thus: Antimicrobial activity against Streptococcus pneumoniae R6 transformed with Streptococcus pneumoniae 72521 pbp2x, pbp1a and pbp2b genes by broth microdilution method. The essentials:
as §1

Experiment [15] has as its system Streptococcus pneumoniae. The experiment can be described thus: Antimicrobial activity against Streptococcus pneumoniae R6 transformed with Streptococcus pneumoniae 3191 pbp2x, pbp2b, pbp1a and Streptococcus pneumoniae 72521 murM genes by broth microdilution method. In short, it runs like this:
as §1

Experiment [16] has as its system Streptococcus pneumoniae. Description: Antimicrobial activity against Streptococcus pneumoniae R6 by broth microdilution method. In short, it runs like this: as §1
The subject of experiment [17] is Streptococcus pneumoniae. Description: Antimicrobial activity against Streptococcus pneumoniae R6 transformed with Streptococcus pneumoniae 72521 murM, pbp2x, pbp2b and Streptococcus pneumoniae 3191 pbp1a genes by broth microdilution method. In short, it runs like this:
as §1

The subject of experiment [18] is Streptococcus pneumoniae. Description: Antimicrobial activity against Streptococcus pneumoniae R6 transformed with Streptococcus pneumoniae 72521 pbp2x, pbp2b and Streptococcus pneumoniae 3191 pbp1a genes by broth microdilution method. The essentials:
as §1

Experiment [19] deals with Streptococcus pneumoniae. The experiment can be described thus: Antimicrobial activity against Streptococcus pneumoniae R6 transformed with Streptococcus pneumoniae 3191 pbp2x and pbp2b genes by broth microdilution method. In short, it runs like this:
as §1

For experiment [20], the system named is Streptococcus pneumoniae. Description: Antimicrobial activity against Streptococcus pneumoniae R6 transformed with Streptococcus pneumoniae 72521 pbp2x, pbp1a, pbp2b genes and Streptococcus pneumoniae 3191 genomic DNA by broth microdilution method. The essentials: as §1
In experiment [21] the test system is Streptococcus pneumoniae. Description: Antimicrobial activity against Streptococcus pneumoniae R6 transformed with Streptococcus pneumoniae 72521 pbp2x gene by broth microdilution method. The essentials:
as §1

≈ marks a conversion by molar mass, not a printed value. Some results are limits rather than exact numbers.

For the compound `CC1(C)S[C@@H]2[C@H](NC(=O)[C@H](N)c3ccc(O)cc3)C(=O)N2[C@H]1C(=O)O` [AMOXICILLIN], the MIC against Streptococcus pneumoniae [1] came out at 1 µg/mL (≈ 2.74 µM); against Streptococcus pneumoniae [2], 1 µg/mL (≈ 2.74 µM); in the experiment on Streptococcus pneumoniae [3] it was 8 µg/mL (≈ 21.9 µM); in the experiment with Streptococcus pneumoniae [4], 0.19 µg/mL (≈ 0.52 µM); in the experiment with Streptococcus pneumoniae [5], 0.023 µg/mL (≈ 0.0629 µM); with Streptococcus pneumoniae [6], 0.032 µg/mL (≈ 0.0876 µM). In addition, the MIC in the experiment on Streptococcus pneumoniae [7] turned out to be 8 µg/mL (≈ 21.9 µM); against Streptococcus pneumoniae [8] it was 1.5 µg/mL (≈ 4.1 µM); against Streptococcus pneumoniae [9] it was 4 µg/mL (≈ 10.9 µM); with Streptococcus pneumoniae [10], 0.094 µg/mL (≈ 0.257 µM); against Streptococcus pneumoniae [11], 0.047 µg/mL (≈ 0.129 µM); against Streptococcus pneumoniae [12], 1.5 µg/mL (≈ 4.1 µM). Also, the minimal inhibitory concentration (MIC) was 0.5 µg/mL (≈ 1.37 µM) with Streptococcus pneumoniae [14]; 4 µg/mL (≈ 10.9 µM) against Streptococcus pneumoniae [15]; not above 0.015 µg/mL against Streptococcus pneumoniae [16]; 3 µg/mL (≈ 8.21 µM) against Streptococcus pneumoniae [17]; 0.75 µg/mL (≈ 2.05 µM) against Streptococcus pneumoniae [18]; 0.19 µg/mL (≈ 0.52 µM) against Streptococcus pneumoniae [19]. In the experiment on Streptococcus pneumoniae [20], this compound gave an MIC of 1 µg/mL (≈ 2.74 µM). Further, the MIC50 with Streptococcus pneumoniae [13] stood at 8 µg/mL (≈ 21.9 µM). In the experiment on Streptococcus pneumoniae [13], this compound registered an MIC90 of more than 8 µg/mL.

Turning to `CO/N=C(\C(=O)N[C@@H]1C(=O)N2C(C(=O)O)=C(COC(C)=O)CS[C@H]12)c1csc(N)n1` [CEFOTAXIME], the MIC with Streptococcus pneumoniae [1] came to 2 µg/mL (≈ 4.39 µM); in the experiment on Streptococcus pneumoniae [2], 2 µg/mL (≈ 4.39 µM); against Streptococcus pneumoniae [21], 0.06 µg/mL (≈ 0.132 µM); with Streptococcus pneumoniae [3], 4 µg/mL (≈ 8.78 µM); in the experiment on Streptococcus pneumoniae [4], 1 µg/mL (≈ 2.2 µM); in the experiment on Streptococcus pneumoniae [5], 0.03 µg/mL (≈ 0.0659 µM). For the same compound, the MIC with Streptococcus pneumoniae [6] came to 0.06 µg/mL (≈ 0.132 µM); against Streptococcus pneumoniae [7] it was 2 µg/mL (≈ 4.39 µM); against Streptococcus pneumoniae [8] it was 2 µg/mL (≈ 4.39 µM); in the experiment on Streptococcus pneumoniae [9], 16 µg/mL (≈ 35.1 µM); in the experiment with Streptococcus pneumoniae [10], 0.5 µg/mL (≈ 1.1 µM); with Streptococcus pneumoniae [11] it was 0.03 µg/mL (≈ 0.0659 µM). Also, the MIC in the experiment with Streptococcus pneumoniae [12] was 4 µg/mL (≈ 8.78 µM); in the experiment on Streptococcus pneumoniae [14] it was 2 µg/mL (≈ 4.39 µM); in the experiment with Streptococcus pneumoniae [15] it was 16 µg/mL (≈ 35.1 µM); against Streptococcus pneumoniae [16] it was 0.03 µg/mL (≈ 0.0659 µM); in the experiment on Streptococcus pneumoniae [17], 4 µg/mL (≈ 8.78 µM); in the experiment with Streptococcus pneumoniae [18] it was 2 µg/mL (≈ 4.39 µM). Besides, the MIC in the experiment on Streptococcus pneumoniae [19] stood at 0.5 µg/mL (≈ 1.1 µM); in the experiment on Streptococcus pneumoniae [20] it was 2 µg/mL (≈ 4.39 µM). For the same compound, the MIC50 against Streptococcus pneumoniae [13] was 8 µg/mL (≈ 17.6 µM). For the same compound, in the experiment with Streptococcus pneumoniae [13], the MIC90 was 8 µg/mL (≈ 17.6 µM).

For the compound `CO/N=C(\C(=O)N[C@@H]1C(=O)N2C(C(=O)O)=C(CSc3nc(=O)c(O)nn3C)CS[C@H]12)c1csc(N)n1` [CEFTRIAXONE], the minimum inhibitory concentration (MIC) with Streptococcus pneumoniae [1] came to 1 µg/mL (≈ 1.8 µM); against Streptococcus pneumoniae [2] it was 0.5 µg/mL (≈ 0.902 µM); against Streptococcus pneumoniae [21] it was 0.5 µg/mL (≈ 0.902 µM); against Streptococcus pneumoniae [3], 8 µg/mL (≈ 14.4 µM); with Streptococcus pneumoniae [4], 2 µg/mL (≈ 3.61 µM); against Streptococcus pneumoniae [5], 0.06 µg/mL (≈ 0.108 µM). In addition, the minimal inhibitory concentration (MIC) in the experiment with Streptococcus pneumoniae [6] worked out at 2 µg/mL (≈ 3.61 µM); in the experiment with Streptococcus pneumoniae [7] it was 4 µg/mL (≈ 7.21 µM); in the experiment with Streptococcus pneumoniae [8], 4 µg/mL (≈ 7.21 µM); in the experiment on Streptococcus pneumoniae [9], 4 µg/mL (≈ 7.21 µM); against Streptococcus pneumoniae [10], 1 µg/mL (≈ 1.8 µM); with Streptococcus pneumoniae [11] it was 2 µg/mL (≈ 3.61 µM). The MIC with Streptococcus pneumoniae [12] came to 2 µg/mL (≈ 3.61 µM); in the experiment with Streptococcus pneumoniae [14] it was 0.5 µg/mL (≈ 0.902 µM); against Streptococcus pneumoniae [15] it was 8 µg/mL (≈ 14.4 µM); against Streptococcus pneumoniae [16], 0.03 µg/mL (≈ 0.0541 µM); in the experiment with Streptococcus pneumoniae [17] it was 4 µg/mL (≈ 7.21 µM); with Streptococcus pneumoniae [18], 2 µg/mL (≈ 3.61 µM). Further, the MIC against Streptococcus pneumoniae [19] was 1 µg/mL (≈ 1.8 µM); with Streptococcus pneumoniae [20], 2 µg/mL (≈ 3.61 µM). Also, the MIC50 with Streptococcus pneumoniae [13] is 8 µg/mL (≈ 14.4 µM). In the experiment with Streptococcus pneumoniae [13], this compound registered an MIC90 of 8 µg/mL (≈ 14.4 µM).

In the experiment with Streptococcus pneumoniae [13], `C[C@@H](O)[C@H]1C(=O)N2C(C(=O)O)=C(S[C@@H]3CN[C@H](C(=O)N(C)C)C3)[C@H](C)[C@H]12` [MEROPENEM] yielded an MIC50 of 1 µg/mL (≈ 2.61 µM) and an MIC90 of 2 µg/mL (≈ 5.22 µM).

For `CC1(C)S[C@@H]2[C@H](NC(=O)Cc3ccccc3)C(=O)N2[C@H]1C(=O)O` [PENICILLIN G], the MIC against Streptococcus pneumoniae [1] worked out at 1 µg/mL (≈ 2.99 µM); against Streptococcus pneumoniae [2], 1 µg/mL (≈ 2.99 µM); against Streptococcus pneumoniae [21] it was 0.5 µg/mL (≈ 1.5 µM); in the experiment on Streptococcus pneumoniae [3], 16 µg/mL (≈ 47.8 µM); with Streptococcus pneumoniae [4] it was 2 µg/mL (≈ 5.98 µM); in the experiment on Streptococcus pneumoniae [5], 0.03 µg/mL (≈ 0.0897 µM). For the same compound, the minimal inhibitory concentration (MIC) against Streptococcus pneumoniae [6] was 2 µg/mL (≈ 5.98 µM); against Streptococcus pneumoniae [7] it was 4 µg/mL (≈ 12 µM); with Streptococcus pneumoniae [8] it was 8 µg/mL (≈ 23.9 µM); against Streptococcus pneumoniae [9], 4 µg/mL (≈ 12 µM); in the experiment on Streptococcus pneumoniae [10] it was 0.5 µg/mL (≈ 1.5 µM); against Streptococcus pneumoniae [11], 2 µg/mL (≈ 5.98 µM). Besides, the MIC amounted to 2 µg/mL (≈ 5.98 µM) against Streptococcus pneumoniae [12]; 0.5 µg/mL (≈ 1.5 µM) against Streptococcus pneumoniae [14]; 8 µg/mL (≈ 23.9 µM) against Streptococcus pneumoniae [15]; 0.015 µg/mL (≈ 0.0449 µM) in the experiment on Streptococcus pneumoniae [16]; 2 µg/mL (≈ 5.98 µM) in the experiment with Streptococcus pneumoniae [17]; 1 µg/mL (≈ 2.99 µM) against Streptococcus pneumoniae [18]. Further, the MIC against Streptococcus pneumoniae [19] came out at 1 µg/mL (≈ 2.99 µM); against Streptococcus pneumoniae [20], 8 µg/mL (≈ 23.9 µM). The MIC50 in the experiment with Streptococcus pneumoniae [13] amounted to 8 µg/mL (≈ 23.9 µM). The compound also returned an MIC90 against Streptococcus pneumoniae [13] of 8 µg/mL (≈ 23.9 µM).
